Test results published in ChEMBL document CHEMBL2331225, “Structure-based design, synthesis and evaluation of novel anthra[1,2-d]imidazole-6,11-dione derivatives as telomerase inhibitors and potential for cancer polypharmacology” (Eur J Med Chem, 2013).
Calls of active or inactive are those of the source. The calls are words filed in the database; no cut-off is given here.

How the values were obtained:
[1] = test system: PC-3; test: Growth inhibition of human PC3 cells after 48 hrs by SRB assay; format: functional, cell-based; settings: PC-3, 48 h
Summary of the method: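 PC-3 cells were seeded in medium with 5% FBS; after 24 h a plate was fixed with 10% TCA as T₀. Vehicle (0.1% DMSO) or compound was given for 48 h, then cells were TCA-fixed, stained with 0.4% SRB in 1% acetic acid, solubilized in 10 mM Trizma base and read at 515 nm. IC₅₀ is the concentration halving the protein increase seen in controls.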

[2] = target: T1, Telomerase reverse transcriptase (Homo sapiens, UniProt O14746); test: Inhibition of TERT transcriptional activity in human H1299 cells assessed SEAP activity at 100 uM incubated for 24 hrs by SEAP assay; format: cell-based; set-up: scale not given: the % may be the effect or the level left
Summary of the method: (§1)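 H1299 stable clones carry the hTERT promoter (−3338 to +1 bp) upstream of SEAP, introduced by electroporation and selected with G418. About 2 × 10³ cells per well were grown 24 h at 37 °C, given fresh medium, then drug for 24 h. Collected media were heated at 65 °C for 10 min, mixed with equal SEAP buffer (2 M diethanolamine, 1 mM MgCl₂, 20 mM L-homoarginine) and p-nitrophenyl phosphate at 12 mM final.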

[3] = target: T1, Telomerase reverse transcriptase; test: Inhibition of TERT transcriptional activity in human H1299 cells assessed SEAP activity at 10 uM incubated for 24 hrs by SEAP assay; format: cell-based; set-up: scale not given: the % may be the effect or the level left; summary of the method: as §1
[4] = target: T1, Telomerase reverse transcriptase; test: Inhibition of TERT transcriptional activity in human H1299 cells assessed SEAP activity at 1 uM incubated for 24 hrs by SEAP assay; format: cell-based; set-up: scale not given: the % may be the effect or the level left; summary of the method: as §1
[5] = Cytotoxicity against human H1299 cells assessed as cell viability at 100 uM after 48 hrs by MTT assay; format: functional; settings: NCI-H1299, 48 h, read-out: Activity
Summary of the method: (§2)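 H1299 cells at about 2 × 10³ per well were grown 24 h at 37 °C in 5% CO₂. Compounds were dissolved in DMSO just before use and diluted into complete medium. After 48 h exposure, MTT was added for 4 h at 37 °C, then lysis buffer (20% SDS, 50% DMF) for 16 h at 37 °C. Absorbance was read at 550 nm.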

[6] = Cytotoxicity against human H1299 cells assessed as cell viability at 10 uM after 48 hrs by MTT assay; format: functional; settings: NCI-H1299, 48 h, read-out: Activity; summary of the method: as §2
[7] = Cytotoxicity against human H1299 cells assessed as cell viability at 1 uM after 48 hrs by MTT assay; format: functional; settings: NCI-H1299, 48 h, read-out: Activity; summary of the method: as §2
[8] = target: T1, Telomerase reverse transcriptase; test: Inhibition of TERT activity in human H1299 cells homogenates incubated for 5 mins at 100 uM by TRAP assay; format: cell-free
Summary of the method: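 Telomerase-active extracts were prepared from H1299 cells, and lysate protein was measured against BSA standards. Compounds were tested in the TRAP assay, with RNase A-treated extracts as negative controls.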

T1 sequence (O14746 whole entry): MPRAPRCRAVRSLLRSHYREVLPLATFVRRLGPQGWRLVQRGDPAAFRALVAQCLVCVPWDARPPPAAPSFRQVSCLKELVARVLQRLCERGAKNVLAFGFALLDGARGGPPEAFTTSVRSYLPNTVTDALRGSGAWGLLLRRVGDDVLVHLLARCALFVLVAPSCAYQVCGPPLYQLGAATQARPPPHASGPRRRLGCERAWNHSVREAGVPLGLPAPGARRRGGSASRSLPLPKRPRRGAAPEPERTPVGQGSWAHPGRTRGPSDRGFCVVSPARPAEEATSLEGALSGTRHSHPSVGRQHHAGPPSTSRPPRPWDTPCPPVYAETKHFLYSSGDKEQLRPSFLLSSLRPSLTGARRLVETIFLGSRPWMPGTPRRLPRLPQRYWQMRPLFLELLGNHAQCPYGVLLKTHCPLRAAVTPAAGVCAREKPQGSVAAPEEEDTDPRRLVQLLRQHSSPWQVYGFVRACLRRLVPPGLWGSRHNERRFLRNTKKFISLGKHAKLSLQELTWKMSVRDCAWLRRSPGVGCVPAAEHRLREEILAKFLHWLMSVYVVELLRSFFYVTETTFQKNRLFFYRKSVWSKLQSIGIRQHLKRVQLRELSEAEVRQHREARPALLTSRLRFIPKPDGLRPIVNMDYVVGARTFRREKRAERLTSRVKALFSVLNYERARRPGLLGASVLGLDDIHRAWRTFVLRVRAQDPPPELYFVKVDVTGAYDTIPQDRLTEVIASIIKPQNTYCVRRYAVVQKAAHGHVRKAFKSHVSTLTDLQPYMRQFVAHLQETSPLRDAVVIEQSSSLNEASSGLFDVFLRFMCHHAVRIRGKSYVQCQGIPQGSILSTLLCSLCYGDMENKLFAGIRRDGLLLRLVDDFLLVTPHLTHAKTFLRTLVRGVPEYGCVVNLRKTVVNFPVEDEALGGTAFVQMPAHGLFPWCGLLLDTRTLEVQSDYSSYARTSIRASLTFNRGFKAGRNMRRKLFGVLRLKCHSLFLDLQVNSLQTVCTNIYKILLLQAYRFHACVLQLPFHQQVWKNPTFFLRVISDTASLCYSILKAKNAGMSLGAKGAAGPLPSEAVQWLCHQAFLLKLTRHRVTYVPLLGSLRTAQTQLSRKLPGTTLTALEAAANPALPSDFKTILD

Compound	IC50 [1]	Activity [2]	Activity [3]	Activity [4]	TERT inhibition (active/not active) [8]	viability at 100 µM [5]	viability at 10 µM [6]	viability at 1 µM [7]
C=CCN1CCN(Cc2nc3ccc4c(c3[nH]2)C(=O)c2ccccc2C4=O)CC1	12.8 µM	0%	17%	87%	inactive	0%	45%	86%
O=C1c2ccccc2C(=O)c2c1ccc1nc(CCCl)[nH]c21	5.2 µM	8%	83%	95%	inactive	40%	86%	91%
CC1CCN(Cc2nc3ccc4c(c3[nH]2)C(=O)c2ccccc2C4=O)CC1	> 30 µM	26%	97%	102%	inactive	32%	110%	114%
O=C1c2ccccc2C(=O)c2c1ccc1nc(CN(Cc3ccccn3)Cc3ccccn3)[nH]c21	6.4 µM	0%	0%	86%	inactive	0%	13%	101%
CC(C)N(C)Cc1nc2ccc3c(c2[nH]1)C(=O)c1ccccc1C3=O	6.7 µM	0%	1%	77%	inactive	0%	23%	96%
N#Cc1ccccc1N1CCN(Cc2nc3ccc4c(c3[nH]2)C(=O)c2ccccc2C4=O)CC1	29 µM	6%	57%	106%	inactive	22%	62%	78%
O=C1c2ccccc2C(=O)c2c1ccc1nc(CNCc3cccc(C(F)(F)F)c3)[nH]c21	> 30 µM	4%	89%	87%	inactive	32%	110%	114%
Nc1ccc2c(c1N)C(=O)c1ccccc1C2=O	–	18%	–	99%	inactive	39%	95%	105%

Now from value to compound, other results behind:

IC50 [1]	Activity [2]	Activity [3]	Activity [4]	TERT inhibition (active/not active) [8]	Compound	viability at 100 µM [5]	viability at 10 µM [6]	viability at 1 µM [7]
17.1 µM	0%	34%	96%	inactive	CCCN(C)Cc1nc2ccc3c(c2[nH]1)C(=O)c1ccccc1C3=O	0%	80%	93%
17.3 µM	0%	7%	74%	inactive	CN1CCN(CCc2nc3ccc4c(c3[nH]2)C(=O)c2ccccc2C4=O)CC1	0%	32%	87%
> 30 µM	12%	77%	102%	inactive	CN(Cc1nc2ccc3c(c2[nH]1)C(=O)c1ccccc1C3=O)Cc1c2ccccc2cc2ccccc12	42%	84%	98%
> 30 µM	0%	11%	98%	inactive	O=C1c2ccccc2C(=O)c2c1ccc1nc(CN3CCN(Cc4ccccc4)CC3)[nH]c21	13%	51%	93%
27.9 µM	19%	92%	111%	inactive	O=C1c2ccccc2C(=O)c2c1ccc1nc(CN3CCN(c4ncccn4)CC3)[nH]c21	28%	74%	85%
21.6 µM	14%	96%	97%	inactive	O=C1c2ccccc2C(=O)c2c1ccc1nc(CN3CCC4(CC3)OCCO4)[nH]c21	15%	79%	103%
> 30 µM	1%	63%	88%	inactive	O=C1c2ccccc2C(=O)c2c1ccc1nc(CCN3CCN(c4ccccn4)CC3)[nH]c21	57%	93%	98%
12.1 µM	12%	86%	106%	inactive	O=C1c2ccccc2C(=O)c2c1ccc1nc(CN3CCSC3)[nH]c21	5%	76%	89%
12.4 µM	26%	97%	102%	inactive	O=C1c2ccccc2C(=O)c2c1ccc1nc(CN3CCOCC3)[nH]c21	13%	71%	90%
16.7 µM	0%	78%	103%	inactive	O=C1c2ccccc2C(=O)c2c1ccc1nc(CN3CCN(c4ccccc4F)CC3)[nH]c21	15%	77%	88%
6.7 µM	5%	77%	115%	inactive	O=C1c2ccccc2C(=O)c2c1ccc1nc(CN3CCSCC3)[nH]c21	1%	77%	92%
21 µM	7%	69%	90%	inactive	CN(Cc1nc2ccc3c(c2[nH]1)C(=O)c1ccccc1C3=O)CC1OCCO1	28%	90%	104%
